# Reference: ChEMBL document CHEMBL3046583, “Design, synthesis, and insecticidal activity of novel pyrazole derivatives containing α-hydroxymethyl-N-benzyl carboxamide, α-chloromethyl-N-benzyl carboxamide, and 4,5-dihydrooxazole moieties” (2012)
# Activity calls are given as the source filed them. No cut-off for these calls is given here.
# Legend:
# Aphis craccivora [1] = test: Larvicidal activity against Aphis craccivora (cowpea aphid) at 200 mg/kg by leaf dip method; assay type: functional
# Culex pipiens pallens [2] = test: Larvicidal activity against Culex pipiens pallens (mosquito) at 5 mg/kg; assay type: functional
# Culex pipiens pallens [3] = test: Larvicidal activity against Culex pipiens pallens (mosquito) at 0.5 mg/kg; assay type: functional
# Tetranychus cinnabarinus [4] = test: Acaricidal activity against Tetranychus cinnabarinus (carmine spider mite) larvae at 200 mg/kg by leaf dip method; assay type: functional
# Tetranychus cinnabarinus [5] = test: Acaricidal activity against Tetranychus cinnabarinus (carmine spider mite) adults at 600 mg/kg by leaf dip method; assay type: functional
# Aphis craccivora [6] = test: Larvicidal activity against Aphis craccivora (cowpea aphid) at 600 mg/kg by leaf dip method; assay type: functional
# Culex pipiens pallens [7] = test: Larvicidal activity against Culex pipiens pallens (mosquito) at 1 mg/kg; assay type: functional
# Tetranychus cinnabarinus [8] = test: Acaricidal activity against Tetranychus cinnabarinus (carmine spider mite) eggs at 200 mg/kg by leaf dip method; assay type: functional, Egg
# Tetranychus cinnabarinus [9] = test: Acaricidal activity against Tetranychus cinnabarinus (carmine spider mite) eggs at 600 mg/kg by leaf dip method; assay type: functional, Egg
# Culex pipiens pallens [10] = test: Larvicidal activity against Culex pipiens pallens (mosquito) at 2 mg/kg; assay type: functional
# Tetranychus cinnabarinus [11] = test: Acaricidal activity against Tetranychus cinnabarinus (carmine spider mite) adults at 200 mg/kg by leaf dip method; assay type: functional
# Tetranychus cinnabarinus [12] = test: Acaricidal activity against Tetranychus cinnabarinus (carmine spider mite) larvae at 600 mg/kg by leaf dip method; assay type: functional
# Culex pipiens pallens [13] = test: Larvicidal activity against Culex pipiens pallens (mosquito); assay type: functional
# Plutella xylostella [14] = test: Stomach toxicity against Plutella xylostella (diamondback moth) assessed as larvicidal activity at 600 mg/kg by leaf dip method; assay type: functional
# Plutella xylostella [15] = test: Antifeedant activity against Plutella xylostella (diamondback moth) at 200 to 600 mg/kg by leaf dip method; assay type: functional, organism-based
# Helicoverpa armigera [16] = test: Stomach toxicity against third-instars Helicoverpa armigera assessed as larvicidal activity at 11 mg/kg at 25 +/- 1 degC after 3 days; assay type: functional
# Method in brief: (§1)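 Diet-incorporation assay on third-instar larvae. Samples dissolved in acetone to the desired final concentrations; 3 mL of test solution mixed evenly into about 27 g of prepared feed, then dispensed into 24-well plates. Run in triplicate at 25 ± 1 °C. Dead/alive scoring 3 days after treatment; mortality corrected by Abbott's formula on a 0–100 scale.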
# Helicoverpa armigera [17] = test: Stomach toxicity against third-instars Helicoverpa armigera assessed as larvicidal activity at 110 mg/kg at 25 +/- 1 degC after 3 days; assay type: functional; method in brief: as §1
# Plutella xylostella [18] = test: Stomach toxicity against Plutella xylostella (diamondback moth) assessed as larvicidal activity at 200 mg/kg by leaf dip method; assay type: functional
# Helicoverpa armigera [19] = test: Stomach toxicity against third-instars Helicoverpa armigera assessed as larvicidal activity at 22 mg/kg at 25 +/- 1 degC after 3 days; assay type: functional; method in brief: as §1
# Helicoverpa armigera [20] = test: Stomach toxicity against third-instars Helicoverpa armigera assessed as larvicidal activity at 5.5 mg/kg at 25 +/- 1 degC after 3 days; assay type: functional; method in brief: as §1
# Helicoverpa armigera [21] = test: Stomach toxicity against third-instars Helicoverpa armigera assessed as larvicidal activity at 55 mg/kg at 25 +/- 1 degC after 3 days; assay type: functional; method in brief: as §1
# Helicoverpa armigera [22] = test: Stomach toxicity against third-instars Helicoverpa armigera assessed as larvicidal activity at 25 +/- 1 degC after 3 days; assay type: functional; method in brief: as §1
Structure (SMILES),Activity (Aphis craccivora [1]),Activity (Culex pipiens pallens [2]),Activity (Culex pipiens pallens [3]),Activity (Tetranychus cinnabarinus [4]),Activity (Tetranychus cinnabarinus [5]),Activity (Aphis craccivora [6]),Activity (Culex pipiens pallens [7]),Activity (Tetranychus cinnabarinus [8]),Activity (Tetranychus cinnabarinus [9]),Activity (Culex pipiens pallens [10]),Activity (Tetranychus cinnabarinus [11]),Activity (Tetranychus cinnabarinus [12]),Activity (Plutella xylostella [14]),Activity (Plutella xylostella [15]),Activity (Helicoverpa armigera [16]),Activity (Helicoverpa armigera [17]),Activity (Plutella xylostella [18]),Activity (Helicoverpa armigera [19]),Activity (Helicoverpa armigera [20]),Activity (Helicoverpa armigera [21]),other results
CCc1nn(C)c(C(=O)NCc2ccc(C(C)(C)C)cc2)c1Cl [TEBUFENPYRAD],100%,100%,0%,100%,100%,100%,70%,100%,100%,100%,100%,100%,–,–,–,–,–,–,–,–,LC50 (Culex pipiens pallens [13]): 0.61 mg/kg
CCCCCOc1ccc(C2COC(c3c(Cl)c(CC)nn3C)=N2)cc1 (stereo not drawn),90%,100%,–,0%,20%,100%,0%,20%,40%,50%,15%,15%,70%,Active,80%,100%,30%,100%,30%,100%,–
CCc1cc(C(=O)NC(CCl)c2ccc(C(C)(C)C)cc2)n(C)n1 (stereo not drawn),65%,60%,–,0%,30%,80%,–,40%,80%,0%,0%,20%,30%,–,90%,100%,15%,100%,60%,100%,LC50 (Helicoverpa armigera [22]): 3.33 mg/kg
CCc1nn(C)c(C2=NC(c3ccc(C(C)(C)C)cc3)CO2)c1Cl (stereo not drawn),50%,100%,0%,30%,30%,90%,50%,0%,20%,100%,10%,45%,50%,–,70%,100%,30%,100%,40%,100%,–
CCc1nn(C)c(C(=O)NC(CCl)c2ccc(Cl)cc2)c1Cl (stereo not drawn),50%,100%,0%,–,0%,80%,50%,0%,10%,100%,–,0%,70%,Active,70%,100%,60%,100%,40%,100%,–
CCc1cc(C2=NC(c3ccc(C(C)(C)C)cc3)CO2)n(C)n1 (stereo not drawn),90%,100%,–,80%,100%,98%,0%,95%,100%,60%,95%,90%,60%,Active,0%,100%,45%,40%,–,100%,–
CCc1cc(C(=O)NC(CCl)c2ccc(Oc3ccccc3)cc2)n(C)n1 (stereo not drawn),95%,100%,60%,30%,50%,100%,100%,40%,50%,100%,0%,40%,45%,–,0%,100%,30%,40%,–,100%,LC50 (Culex pipiens pallens [13]): 0.35 mg/kg
CCc1nn(C)c(C(=O)NC(CCl)c2ccc(Oc3ccccc3)cc2)c1Cl (stereo not drawn),80%,100%,0%,20%,0%,100%,60%,0%,20%,100%,–,30%,90%,Active,80%,100%,60%,100%,40%,100%,–
CCc1nn(C)c(C2=NC(c3ccc(Oc4ccccc4)cc3)CO2)c1Cl (stereo not drawn),60%,100%,–,0%,0%,90%,0%,–,0%,60%,–,25%,90%,–,90%,100%,20%,100%,60%,100%,LC50 (Helicoverpa armigera [22]): 2.8 mg/kg
CCc1nn(C)c(C(=O)NCc2ccc(Oc3ccc(C)cc3)cc2)c1Cl [TOLFENPYRAD],–,–,–,–,–,–,–,–,–,–,–,–,100%,–,100%,100%,100%,100%,70%,100%,LC50 (Helicoverpa armigera [22]): 2.47 mg/kg
